Test results as given in ChEMBL document CHEMBL4387756, “Discovery of DC_H31 as potential mutant IDH1 inhibitor through NADPH-based high throughput screening” (Bioorg Med Chem, 2019).
pIC50, pKd: −log10 of the molar value. Active and inactive are the calls of the source. The rule behind the calls is not given here.

Columns and labels:
[1] = biological target: T1, Isocitrate dehydrogenase [NADP] cytoplasmic (Homo sapiens, UniProt O75874); assay: Inhibition of N-terminal 6-His-tagged wild type IDH1 (unknown origin) expressed in Escherichia coli BL21 cells using alpha-KG as substrate in presence of NADPH incubated for 40 mins by fluorescence assay
[2] = biological target: T2, Isocitrate dehydrogenase [NADP] cytoplasmic (Homo sapiens, UniProt O75874, R132H); assay: Inhibition of N-terminal 6-His-tagged IDH1 R132H mutant (unknown origin) expressed in Escherichia coli BL21 cells using alpha-KG as substrate in presence of NADPH incubated for 40 mins by fluorescence assay
How it was run: (§1)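 His-tagged-free description: E. coli BL21 expressed, affinity-purified enzyme, 100 nmol/L R132H or 20 nmol/L R132C. Remaining NADPH was read by fluorescence (ex 355/em 460 nm). Dose-response started at 50 µmol/L, seven dilution steps. IC50 is the mean of three determinations.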

[3] = biological target: T3, Isocitrate dehydrogenase [NADP] cytoplasmic (Homo sapiens, UniProt O75874, R132C); assay: Inhibition of N-terminal 6-His-tagged IDH1 R132C mutant (unknown origin) expressed in Escherichia coli BL21 cells using alpha-KG as substrate in presence of NADPH incubated for 40 mins by fluorescence assay; how it was run: as §1
[4] = system: Isocitrate dehydrogenase [NADP] cytoplasmic (Homo sapiens), O75874 [R132C]; assay: Inhibition of IDH1 R132C mutant in human HT1080 cells assessed as induction of differentiation by measuring increase in GFAP protein expression after at 0.125 to 1 umol/L 6 days by Western blot analysis; assay type: cell-based
How it was run: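 HT1080 cells in 6-well plates received indicated concentrations or DMSO for 6 days after attachment. BCA-quantified lysates were resolved on 12% SDS-PAGE and transferred to nitrocellulose. Membranes were blocked in 5% milk, probed overnight at 4 °C with anti-GFAP and anti-GAPDH, then with HRP secondary for 2 h, and detected by ECL.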

[5] = biological target: T2, Isocitrate dehydrogenase [NADP] cytoplasmic; assay: Binding affinity to N-terminal 6-His-tagged IDH1 R132H mutant (unknown origin) expressed in BL21 cells assessed as equilibrium dissociation constant by SPR assay
How it was run: (§2)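 Assay ran on a Biacore T200 at 25 °C in HBS (10 mmol/L HEPES pH 7.4, 150 mmol/L NaCl, 0.1% DMSO). Bacterially expressed, affinity-purified protein was diluted in 10 mmol/L sodium acetate and amine-coupled to a CM5 chip. Analyte ranged 25–0.78 µmol/L for R132H/C and 50–1.56 µmol/L for WT, flowed at 30 µL/min. Association 120 s, dissociation 150 s. KD from a steady-state model.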

[6] = biological target: T1, Isocitrate dehydrogenase [NADP] cytoplasmic; assay: Binding affinity to N-terminal 6-His-tagged wild type IDH1 (unknown origin) expressed in BL21 cells assessed as equilibrium dissociation constant by SPR assay; how it was run: as §2
[7] = system: Isocitrate dehydrogenase [NADP] cytoplasmic (Homo sapiens), O75874 [R132C]; assay: Inhibition of IDH1 R132C mutant in human HT1080 cells assessed as induction of differentiation by measuring decrease in SOX2 mRNA expression at 1 umol/L after 6 days by qRT-PCR analysis; assay type: cell-based
How it was run: (§3)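 HT1080 cells in 6-well plates were exposed to 1 µmol/L compound or DMSO for 6 days. RNA was extracted with Trizol, reverse transcribed, and SOX2 and GFAP expression measured by SYBR Green real-time PCR. Values are mean ±SD of three replicates.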

[8] = system: Isocitrate dehydrogenase [NADP] cytoplasmic (Homo sapiens), O75874 [R132C]; assay: Inhibition of IDH1 R132C mutant in human HT1080 cells assessed as induction of differentiation by measuring increase in GFAP mRNA expression at 1 umol/L after 6 days by qRT-PCR analysis; assay type: cell-based; how it was run: as §3
[9] = system: U-87 MG; assay: Antiproliferation activity against human U87MG cells assessed as reduction in cell viability after 72 hrs by Cell Titer-Glo luminescent assay; assay type: functional, cell-based, U-87MG ATCC
How it was run: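 HT1080 (endogenous IDH1-R132C) and U-87 MG cells kept in DMEM with 10% FBS and 1% penicillin/streptomycin at 37 °C, 5% CO2. Cells were seeded in 96-well plates and, after attachment, exposed to a concentration range for 72 h in triplicate with matched DMSO control. Viable fraction was read by CellTiter-Glo luminescence. IC50 came from a nonlinear curve fit.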

[10] = system: HT-1080; assay: Antiproliferation activity against human HT1080 cells assessed as reduction in cell viability after 72 hrs by Cell Titer-Glo luminescent assay; conditions: HT-1080, 72 h
[11] = biological target: T3, Isocitrate dehydrogenase [NADP] cytoplasmic; assay: Binding affinity to N-terminal 6-His-tagged IDH1 R132C mutant (unknown origin) expressed in BL21 cells assessed as equilibrium dissociation constant by SPR assay; how it was run: as §2
[12] = Selectivity ratio of IC50 for human HT1080 cells to IC50 for human U87MG cells; assay type: functional

T1 sequence (O75874 whole entry): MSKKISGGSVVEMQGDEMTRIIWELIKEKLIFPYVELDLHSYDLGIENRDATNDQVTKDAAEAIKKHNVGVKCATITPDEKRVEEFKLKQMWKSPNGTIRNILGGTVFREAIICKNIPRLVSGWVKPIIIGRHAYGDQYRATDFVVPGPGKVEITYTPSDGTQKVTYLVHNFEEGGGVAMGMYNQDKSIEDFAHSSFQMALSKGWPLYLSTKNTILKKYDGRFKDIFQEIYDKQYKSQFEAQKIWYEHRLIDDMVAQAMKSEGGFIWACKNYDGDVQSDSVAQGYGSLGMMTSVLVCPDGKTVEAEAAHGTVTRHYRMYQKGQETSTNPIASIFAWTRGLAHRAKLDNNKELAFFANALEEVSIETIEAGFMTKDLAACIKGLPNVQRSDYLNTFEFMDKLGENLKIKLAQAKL
Sequence of Isocitrate dehydrogenase [NADP] cytoplasmic (Homo sapiens), O75874 [R132C] (O75874 whole entry R132C): as the sequence (O75874 whole entry) above, with R132C counted along it
T3 sequence (O75874 2-414 R132C limits assumed): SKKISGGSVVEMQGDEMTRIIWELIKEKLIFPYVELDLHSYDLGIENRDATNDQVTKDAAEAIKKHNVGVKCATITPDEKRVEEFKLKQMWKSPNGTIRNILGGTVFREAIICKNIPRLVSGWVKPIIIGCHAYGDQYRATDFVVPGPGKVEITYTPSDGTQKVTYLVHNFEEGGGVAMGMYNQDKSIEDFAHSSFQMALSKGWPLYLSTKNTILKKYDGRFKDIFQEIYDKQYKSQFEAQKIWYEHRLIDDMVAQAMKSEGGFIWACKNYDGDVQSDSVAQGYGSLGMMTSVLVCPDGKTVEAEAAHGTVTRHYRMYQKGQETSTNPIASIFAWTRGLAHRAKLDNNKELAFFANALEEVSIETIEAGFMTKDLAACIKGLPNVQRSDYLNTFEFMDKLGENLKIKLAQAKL
T2 sequence (O75874 2-414 R132H limits assumed): as the sequence (O75874 2-414 R132C limits assumed) above, with C131H counted along it

pIC50 [1]	pIC50 [2]	pIC50 [3]	Structure (SMILES)	also measured
5.19	4.92	5.32	CCN1CCN(C(c2cc(C(C)(C)C)c(O)c(C(C)(C)C)c2)c2ccccn2)CC1 (stereo not drawn)	–
< 4.30	< 4.30	< 4.30	CC(C)(C)c1cc(C(c2cccc(F)c2)N2CCOCC2)cc(C(C)(C)C)c1O (stereo not drawn)	–
4.89	< 4.30	5.05	CCCCN1CCN(C(c2cc(C(C)(C)C)c(O)c(C(C)(C)C)c2)c2ccccn2)CC1 (stereo not drawn)	–
4.30	5.52	5.31	CN1CCN(C(c2cc(C(C)(C)C)c(O)c(C(C)(C)C)c2)c2ccccn2)CC1 (stereo not drawn)	–
< 4.30	< 4.30	< 4.30	CC(C)(C)c1cc(C(c2ccccn2)N2CCOCC2)cc(C(C)(C)C)c1 (stereo not drawn)	–
4.36	6.39	5.57	CC(C)(C)c1cc(C(c2ccccn2)N2CCOCC2)cc(C(C)(C)C)c1O (stereo not drawn)	inhibition [4]: Active; pKd [5]: 5.42; pKd [6]: < 4.30; inhibition [7]: Active; inhibition [8]: Active; pIC50 [9]: 4.31; pIC50 [10]: 5.30; pKd [11]: 6.14; Ratio IC50 [12]: 10
5.52	5.32	5.15	CC(C)N1CCN(C(c2cc(C(C)(C)C)c(O)c(C(C)(C)C)c2)c2ccccn2)CC1 (stereo not drawn)	–
5.07	< 4.30	5.05	CC(C)(C)c1cc(C(c2ccccn2)N2CCN(C(C)(C)C)CC2)cc(C(C)(C)C)c1O (stereo not drawn)	–
6.10	4.70	5.33	Cc1cccnc1C(c1cc(C(C)(C)C)c(O)c(C(C)(C)C)c1)N1CCOCC1 (stereo not drawn)	–
< 4.30	< 4.30	< 4.30	Cc1cccc(C(c2cc(C(C)(C)C)c(O)c(C(C)(C)C)c2)N2CCOCC2)n1 (stereo not drawn)	–

Continued, compound first:

Structure (SMILES)	pIC50 [1]	pIC50 [2]	pIC50 [3]	also measured
CC(C)(C)c1cc(C(c2ccccn2)N2CCN(C3CCCCC3)CC2)cc(C(C)(C)C)c1O (stereo not drawn)	< 4.30	< 4.30	< 4.30	–
CC(C)(C)c1cc(C(SC2CCCCC2)c2ccccn2)cc(C(C)(C)C)c1O (stereo not drawn)	< 4.30	< 4.30	< 4.30	–
CN1CCN(C(c2cc(C(C)(C)C)cc(C(C)(C)C)c2)c2ccccn2)CC1 (stereo not drawn)	< 4.30	< 4.30	< 4.30	–
CC(C)(C)c1cc(C(OC2CCCCC2)c2ccccn2)cc(C(C)(C)C)c1O (stereo not drawn)	< 4.30	< 4.30	< 4.30	–
CC(C)(C)c1cc(C(c2ccccn2)N2CCN(CC3CC3)CC2)cc(C(C)(C)C)c1O (stereo not drawn)	4.51	< 4.30	4.74	–
Cc1ccccc1C(C(=O)NC1CCCCC1)N(C(=O)Cn1ccnc1C)c1cccc(F)c1 (stereo not drawn)	–	7.09	–	–
CC(C)(C)c1cc(C(c2ccccn2)N2CCN(c3ccccc3)CC2)cc(C(C)(C)C)c1O (stereo not drawn)	< 4.30	< 4.30	< 4.30	–
